This is an account of results in ChEMBL document CHEMBL1777697, “Imidazolone-amide bridges and their effects on tubulin polymerization in cis-locked vinylogous combretastatin-A4 analogues: synthesis and biological evaluation” (Bioorg Med Chem, 2011).

SMILES strings stand for the structures. Calls of active or inactive are those of the source. The rule behind the calls is not given here.

One assay deals with MDA-MB-435. Briefly: Cytotoxicity against human MDA-MB-435 cells after 72 hrs by MTT assay. Format: functional, cell-based. The following applies: MDA-MB-435, 72 h. The method in brief: (§1)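 Log-phase cells seeded at 40000–50000 cells/mL, attached overnight, then exposed to 10^-4–10^-9 M compound for 72 h at 37 °C, 5% CO₂. Viable cells measured by MTT, absorbance 570 nm. Triplicates in at least three independent assays; IC50 by nonlinear regression.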

For a further assay, the system named is CCRF-CEM. Briefly: Cytotoxicity against human CEM cells after 72 hrs by MTT assay. It is filed as functional, cell-based. The essentials: as §1
Assay [1] concerns LoVo. Nature of the assay: Cytotoxicity against human LoVo cells after 72 hrs by MTT assay. Format: functional, cell-based. The method in brief:
as §1

The species entered for another assay is Bos taurus. Briefly: Inhibition of bovine brain tubulin polymerization at 10 uM after 60 mins by turbidimetry analysis.
Assay [2] relates to LoVo. Briefly: Cell cycle arrest in human LoVo cells assessed as accumulation at G2/M phase at 25 uM after 24 hrs using propidium iodide staining by flow cytometry relative to control. It is filed as functional. The method in brief: (§2)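 LOVO cells (10⁶) treated 24 h with compound; pelleted, fixed in citrate buffer, RNase A 20 min, then propidium iodide 20 min. DNA content read by flow cytometry to give percentage of cells per cycle phase, untreated cells as control.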

Assay [3] concerns LoVo. Nature of the assay: Cell cycle arrest in human LoVo cells assessed as accumulation at G2/M phase at 5 uM after 24 hrs using propidium iodide staining by flow cytometry (reference value: 13%). Format: functional. The method in brief:
as §2

As to `COc1cc(-c2[nH]c(=O)[nH]c2C(=O)Nc2ccccc2)cc(OC)c1OC`, the results for the 50% inhibitory concentration (IC50) with MDA-MB-435, in the assay with CCRF-CEM and in the assay on LoVo [1] were 40.4 µM, 45.9 µM and 77.6 µM, respectively.

On to `COc1ccc(NC(=O)c2[nH]c(=O)[nH]c2-c2cc(OC)c(OC)c(OC)c2)cc1[N+](=O)[O-]`, for which the IC50 with MDA-MB-435 is over 240 µM; with CCRF-CEM, over 200 µM; in the assay with LoVo [1], 43.9 µM. Also, the inhibition entry in the assay listed under Bos taurus is “inactive”.

As for `COc1ccc(NC(=O)c2[nH]c(=O)[nH]c2-c2cc(OC)c(OC)c(OC)c2)cc1`, the IC50 in the assay on MDA-MB-435 was determined as 17.4 µM; in the assay on CCRF-CEM, 2.3 µM; in the assay on LoVo [1], 35.6 µM.

For `COc1cc(-c2[nH]c(=O)[nH]c2C(=O)Nc2ccc(C)c(Cl)c2)cc(OC)c1OC`, the IC50 in the assay on MDA-MB-435 amounted to 8.34 µM; in the assay with CCRF-CEM it was 2.11 µM; with LoVo [1] it was 5.46 µM.

Regarding `COc1cc(-c2[nH]c(=O)[nH]c2C(=O)Nc2cccc([N+](=O)[O-])c2)cc(OC)c1OC`, the IC50 in the assay with MDA-MB-435 was 44.2 µM; in the assay with CCRF-CEM, over 200 µM; in the assay on LoVo [1] it was 35 µM.

`COc1cc(-c2[nH]c(=O)[nH]c2C(=O)Nc2ccc(Cl)c(Cl)c2)cc(OC)c1OC`: the IC50 in the assay on MDA-MB-435 worked out at 19.2 µM; in the assay on CCRF-CEM, 12.1 µM; in the assay with LoVo [1], 4.93 µM.

As for `COc1cc(-c2[nH]c(=O)[nH]c2C(=O)Nc2cccc3ccccc23)cc(OC)c1OC`, the IC50 with MDA-MB-435 was found to be 9.32 µM; in the assay on CCRF-CEM, 11.9 µM; with LoVo [1], 3.46 µM.

Take `COc1ccc(NC(=O)c2[nH]c(=O)[nH]c2-c2cc(OC)c(OC)c(OC)c2)cc1OC`: the IC50 worked out at 4.87 µM with MDA-MB-435, 4.19 µM in the assay with CCRF-CEM and 11.9 µM in the assay on LoVo [1].

`COc1cc(-c2[nH]c(=O)[nH]c2C(=O)Nc2cccc(C)c2)cc(OC)c1OC`: the IC50 in the assay on MDA-MB-435 turned out to be 0.76 µM; in the assay on CCRF-CEM it was 0.18 µM; in the assay on LoVo [1] it was 0.62 µM. For the same compound, in the assay filed under Bos taurus, the inhibition entry was “Active”.

As for `COc1cc(-c2[nH]c(=O)[nH]c2C(=O)Nc2ccc(C)cc2)cc(OC)c1OC`, the IC50 stood at 0.63 µM with MDA-MB-435, 0.24 µM in the assay with CCRF-CEM and 4.67 µM with LoVo [1]. For the same compound, in the assay filed under Bos taurus, the inhibition entry was “Active”.

Consider `COc1cc(-c2[nH]c(=O)[nH]c2C(=O)Nc2cccc(Cl)c2)cc(OC)c1OC`, for which the values for the IC50 in the assay with MDA-MB-435, with CCRF-CEM and in the assay on LoVo [1] were 4.77 µM, 4.8 µM and 3.62 µM, respectively.

As to `COc1ccc(NC(=O)c2[nH]c(=O)[nH]c2-c2cc(OC)c(OC)c(OC)c2)cc1N`, the Activity in the assay with LoVo [2] came to 74%; in the assay on LoVo [3], 28%. Further, the IC50 in the assay on MDA-MB-435 turned out to be 0.62 µM; in the assay with CCRF-CEM, 0.33 µM; with LoVo [1] it was 3.4 µM. Besides, the inhibition entry in the assay filed under Bos taurus is “Active”.

`COc1cc(-c2[nH]c(=O)[nH]c2C(=O)Nc2ccc(C(C)(C)C)cc2)cc(OC)c1OC`: the values for the IC50 with MDA-MB-435, in the assay on CCRF-CEM and in the assay with LoVo [1] were 32.2 µM, 38.8 µM and 34 µM, respectively.

For the compound `COc1cc2c(c(OC)c1OC)-c1ccc(OC)c(=O)cc1[C@@H](NC(C)=O)CC2` [COLCHICINE], the IC50 in the assay with MDA-MB-435 was found to be 0.0073 µM; in the assay with CCRF-CEM, 0.0172 µM; with LoVo [1], 0.101 µM.

In the case of `COc1cc(-c2[nH]c(=O)[nH]c2C(=O)Nc2ccc(Cl)cc2)cc(OC)c1OC`, the half-inhibitory concentration (IC50) was 152 µM with MDA-MB-435, over 200 µM with CCRF-CEM and 110 µM in the assay with LoVo [1].

Regarding `COc1cc(-c2[nH]c(=O)[nH]c2C(=O)Nc2cc(C)cc(C)c2)cc(OC)c1OC`, the results for the IC50 in the assay with MDA-MB-435, in the assay on CCRF-CEM and with LoVo [1] were 33.8 µM, 19.4 µM and 23.4 µM, respectively.
